Data from paper PMC10716778 (The Journal of Biological Chemistry, 2023).
Converted amounts (≈) assume the structure as drawn.

What was measured:
KPC-44 [1] = target: T1, KPC-44 (Klebsiella pneumoniae, UniProt Q9F663, DUP260-274); type: biochemical; details: for kcat / Km: substrate hydrolysis by KPC-44, 30 °C; for kcat: 50 mM sodium phosphate pH 7; for Km: pH 7; for fold lower kcat than KPC-2 / fold lower kcat/KM than KPC-2: KPC-44 vs KPC-2
[2] = system: Escherichia coli expressing KPC-2; assay: MIC by broth dilution, E. coli expressing KPC-2; type: cell-based
[3] = system: Escherichia coli expressing KPC-44; assay: MIC by broth dilution, E. coli expressing KPC-44; type: cell-based; details: for fold lower MIC than WT KPC-2: E. coli expressing KPC-44 vs KPC-2; for MIC: Escherichia coli
[4] = system: Escherichia coli Top10 vector control (no β-lactamase); assay: MIC by broth dilution, E. coli vector control; type: cell-based
KPC-2 [5] = target: T2, KPC-2 (Klebsiella pneumoniae, UniProt Q9F663); assay: Decarbamylation/deborylation rate; type: biochemical; details: jump dilution, 30 °C
How it was run: (§1)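 It was then diluted 100-fold into the same buffer and added to 200 μM nitrocefin at 1:10. Recovery of activity was followed continuously at A482, 30 °C. Vaborbactam deborylation was run the same way.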

KPC-44 [6] = target: T1, KPC-44; assay: Decarbamylation/deborylation rate; type: biochemical; details: for k-2: KPC-44, jump dilution, 30 °C
How it was run: as §1

KPC-44 [7] = target: T1, KPC-44; assay: Inhibition of nitrocefin hydrolysis; type: biochemical
KPC-2 [8] = target: T2, KPC-2; assay: Steady-state kinetics of β-lactam hydrolysis by KPC-2; details: substrate hydrolysis by KPC-2; 30 °C, 50 mM sodium phosphate pH 7
KPC-2 [9] = target: T2, KPC-2; assay: Inhibition of nitrocefin hydrolysis; type: biochemical
[10] = system: CC(C)(O/N=C(\C(=O)N[C@@H]1C(=O)N2C(C(=O)[O-])=C(C[n+]3ccccc3)CS[C@H]12)c1csc(N)n1)C(=O)O; assay: purified protein, by the assay type; details: other: substrate hydrolysis by KPC-2, 30 °C, pH 7
[11] = system: C[C@@H](O)[C@H]1C(=O)N2C(C(=O)O)=C(SCCN=CN)C[C@H]12; assay: purified protein, by the assay type; details: other: substrate hydrolysis by KPC-2, 30 °C, pH 7
[12] = system: C[C@@H](O)[C@H]1C(=O)N2C(C(=O)O)=C(S[C@@H]3CN[C@H](C(=O)N(C)C)C3)[C@H](C)[C@H]12; assay: purified protein, by the assay type; details: other: substrate hydrolysis by KPC-2, 30 °C, pH 7

In the case of `CC1(C)S[C@@H]2[C@H](NC(=O)[C@H](N)c3ccccc3)C(=O)N2[C@H]1C(=O)O` [Ampicillin], the kcat (KPC-44 [1]) is reported as 126 ± 5 s⁻¹, the Km (KPC-44 [1]) is reported as 232 ± 22 µM and the MIC [2] is reported as 128 µg/mL (≈ 366 µM). For the same compound, the “fold lower MIC than WT KPC-2” value [3] was 2 fold, the MIC [3] was 64 µg/mL (≈ 183 µM) and the MIC [4] was 4 µg/mL (≈ 11.4 µM).

With `NC(=O)[C@@H]1CC[C@@H]2CN1C(=O)N2OS(=O)(=O)O` [Avibactam] the k-2 (KPC-2 [5]) was “(9.6 ± 0.020) × 10^−5 s^−1” and the k-2 (KPC-44 [6]) was “(7.1 ± 0.32) × 10^−5 s^−1”.

Compound `CC(C)(O/N=C(\C(=O)N[C@@H]1C(=O)N2C(C(=O)[O-])=C(C[n+]3ccccc3)CS[C@H]12)c1csc(N)n1)C(=O)O` [Ceftazidime] has an MIC [2] of 2 µg/mL (≈ 3.66 µM), an MIC [3] of 8 µg/mL (≈ 14.6 µM) and an MIC [4] of 0.5 µg/mL (≈ 0.915 µM).

For `O=C(O)[C@H]1/C(=C/CO)O[C@@H]2CC(=O)N21` [Clavulanate], the IC50 (KPC-44 [7]) was 4800 ± 170 nM.

In the case of `C[C@@H](O)[C@H]1C(=O)N2C(C(=O)O)=C(SCCN=CN)C[C@H]12` [Imipenem], the “fold lower kcat than KPC-2” value (KPC-44 [1]) is reported as 8 fold, the “fold lower kcat/KM than KPC-2” value (KPC-44 [1]) is reported as 4 fold and the kcat (KPC-44 [1]) is reported as 6.4 ± 0.33 s⁻¹. For the same compound, the Km (KPC-44 [1]) was 57 ± 7.1 µM, the MIC [2] was 1.5 µg/mL (≈ 5.01 µM) and the “fold lower MIC than WT KPC-2” value [3] was 2 fold. The “fold higher MIC than negative control” value ([3]; E. coli expressing KPC-44 vs no β-lactamase control) was 3 fold, the MIC [3] was 0.75 µg/mL (≈ 2.51 µM) and the MIC [4] was 0.25 µg/mL (≈ 0.835 µM).

In the case of `C[C@@H](O)[C@H]1C(=O)N2C(C(=O)O)=C(S[C@@H]3CN[C@H](C(=O)N(C)C)C3)[C@H](C)[C@H]12` [Meropenem], the “fold lower kcat than KPC-2” value (KPC-44 [1]) is reported as 7 fold, the “fold lower kcat/KM than KPC-2” value (KPC-44 [1]) is reported as 3 fold and the kcat (KPC-44 [1]) is reported as 0.46 ± 0.022 s⁻¹. For the same compound, the Km (KPC-44 [1]) was 7.3 ± 1.4 µM, the MIC [2] was 0.375 µg/mL (≈ 0.978 µM) and the MIC [3] was 0.25 µg/mL (≈ 0.652 µM). For the same compound, the MIC [4] was 0.25 µg/mL (≈ 0.652 µM).

`O=C(Cc1cccs1)N[C@@H]1C(=O)N2C(C(=O)O)=C(/C=C/c3ccc([N+](=O)[O-])cc3[N+](=O)[O-])CS[C@H]12` [Nitrocefin] was tested, and the kcat (KPC-44 [1]) was 20 ± 0.67 s⁻¹, the Km (KPC-44 [1]) was 16 ± 1.4 µM and the kcat (KPC-2 [8]) was 130 ± 2.2 s⁻¹.

With `O=C(O)C[C@@H]1CC[C@H](NC(=O)Cc2cccs2)B(O)O1` [Vaborbactam] the IC50 (KPC-44 [7]) was 220 ± 0.92 nM, the “fold difference in IC50 (less potent versus KPC-44 compared to KPC-2)” value (KPC-44 [7]; KPC-44 vs KPC-2) was “less than 2 fold” and the k-2 (KPC-2 [5]) was “(1.2 ± 0.014) × 10^−5 s^−1”. For the same compound, the IC50 (KPC-2 [9]) was 130 ± 5.4 nM, the k-2 (KPC-44 [6]) was “(2.9 ± 0.047) × 10^−5 s^−1” and the “fold higher k-2 than KPC-2” value (KPC-44 [6]; KPC-44 vs KPC-2) was 3 fold.

Work on KPC-2 (Klebsiella pneumoniae) yielded a kcat [10] greater than 0.8 s⁻¹, a kcat/Km [10] of 1100 ± 66 M⁻¹ s⁻¹ and a Km [11] of 130 ± 33 µM. The kcat [11] was 50 ± 4.5 s⁻¹, the kcat/Km [11] was 380000 ± 100000 M⁻¹ s⁻¹ and the Km [12] was 19 ± 2.9 µM. It also gave a kcat [12] of 3.3 ± 0.18 s⁻¹ and a kcat/Km [12] of 170000 ± 28000 M⁻¹ s⁻¹.
